Assay [1] has as its target GABA-A receptor; anion channel. Kind of assay: (§1) Displacement of [3H]flunitrazepam from GABA-A benzodiazepine receptor of rat cortical membranes. Format: cell membranes, Membrane. In outline: (§2)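 Rat membranes incubated 60 min at 4 °C with [3H]flunitrazepam, 50 µg membrane protein and graded test drug in 200 µL containing NaCl, 10 mM Hepes/Tris pH 7.4 and 1 mM MgCl2; bound ligand separated by rapid filtration on GF/B; mean affinity, SE ≤10% of mean.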

The target in assay [2] is T1, GABA-A receptor; anion channel (Rattus norvegicus) (UniProt O09028+P15431+P18506+P18508+P19969+P20236+P23574+P23576+P28471+P28473+P30191+P62813+P63079+P63138+Q91ZM7+Q9ES14). Description: Shift in [35S]TBPS binding to GABA-A Benzodiazepine receptor of rat brain membrane.
Assay [3] deals with T2, GABA-A receptor; alpha-1/beta-2/gamma-2 (Homo sapiens) (UniProt P14867+P47870+P18507). Description: (§3) In vitro GABA-mediated chloride current in A293 cells expressing GABA-A benzodiazepine receptor alpha-1-beta-2-gamma-2 subunits at 5 uM. The following applies: HEK293. It is filed as functional, cell-based.
For the next assay, the system named is Rattus norvegicus. Kind of assay: In vivo efficacy evaluated for ability to antagonize metrazole induced clonic convulsions in rat after ip injection. It is filed as functional.
Assay [4] has as its target T2, GABA-A receptor; alpha-1/beta-2/gamma-2 (Homo sapiens). Described as §3. Format: functional, cell-based. The following applies: HEK293. The source holds these as a separate data set.
Assay [5] deals with T1, GABA-A receptor; anion channel (Rattus norvegicus). The description is as §1. On the set-up: concentration or dose not given beside the values. The following applies: Membrane, concentration not given here. Format: cell membranes. An outline of the steps: as §2
The species named for the next assay is Mus musculus. Description: Ability to antagonize the muscle relaxation effect in mice caused by a benzodiazepine full agonist, triazolam. Format: functional. In outline:
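Muscle relaxation induced by triazolam; test compound and triazolam given separately, traction scored 30 min after dosing; ED50 for blocking the relaxant effect.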

The structures appear in SMILES notation.

One may read the Ki as a dissociation constant, usually derived from enzyme kinetics or from competition with a known ligand. The ED50 is the dose at which the effect has come halfway, by size or by number of responders. Usually inhibition stands for the percentage by which the read-out fell short of the control.

The compound `CC(C)(C)OC(=O)c1ncn2c1CN(C(=O)N1CCNCC1)c1cc(Cl)ccc1-2` showed a Ki in assay [1] of 3.99 nM. Besides, the Shift in assay [2] was -0.02. The Change in Cl- current was 0 in assay [3] and 0.4 in assay [4]. The ED50 in the assay on Rattus norvegicus was > 50 mg/kg.

The compound `CN1C2CCC1CN(C(=O)N1Cc3c(C(=O)OC(C)(C)C)ncn3-c3ccc(Cl)cc31)C2` registered an inhibition in assay [5] of 26%. This compound returned a Ki in assay [1] of 9.15 nM. For the same compound, in assay [2], the Shift came to 0.68. The values for the Change in Cl- current in assay [3] and in assay [4] were 2 and 2.1, respectively. Besides, the ED50 was > 30 mg/kg in the assay listed under Mus musculus and 29.7 mg/kg with Rattus norvegicus.

`CC(C)(C)OC(=O)c1ncn2c1CN(C(=O)N1CC3CCC(C1)N3)c1cc(Cl)ccc1-2` came in with a Ki in assay [1] of 5.45 nM. In addition, the Shift in assay [2] is 0.2. Moreover, the results for the Change in Cl- current in assay [3] and in assay [4] were 0.2 and 0.73, respectively. Further, in the assay on Rattus norvegicus, the ED50 is > 50 mg/kg.

In assay [1], `CC(C)(C)OC(=O)c1ncn2c1CN(C(=O)N1CCNCC1)c1ccccc1-2.Cl` displayed a Ki of 4.11 nM. For the same compound, the Shift in assay [2] was determined as 0.04. In addition, the median effective dose (ED50) in the assay on Rattus norvegicus was > 50 mg/kg. In assay [4], this compound returned a Change in Cl- current of 0.35.

Turning to `CN(C)C(=O)N1Cc2c(C(=O)OC(C)(C)C)ncn2-c2ccccc21`, affinity in assay [1] was put at a Ki of 5.25 nM. For the same compound, in assay [2], the Shift came out at 0.15. The same compound registered a Change in Cl- current in assay [3] of 0.09. Further, in the assay on Rattus norvegicus, the median effective dose (ED50) was > 50 mg/kg.

With `CC1CN(C(=O)N2Cc3c(C(=O)OC(C)(C)C)ncn3-c3ccc(Cl)cc32)C(C)CN1.O=C(O)CC(=O)O` (configuration not stated), the inhibition in assay [5] is 71%. This compound also had a Ki in assay [1] of 7.8 nM. In assay [2], the Shift worked out at 0.41. Also, the Change in Cl- current is -0.05 in assay [3] and 0.3 in assay [4]. Also, the ED50 in the assay listed under Mus musculus is > 30 mg/kg; with Rattus norvegicus, 17.6 mg/kg.

Compound `CN1CC2CC1CN2C(=O)N1Cc2c(C(=O)OC(C)(C)C)ncn2-c2ccc(Cl)cc21` (configuration not stated) yielded an inhibition in assay [5] of 11%. In assay [1], the Ki was determined as 4.89 nM. Also, the Shift in assay [2] came to 0.68. Moreover, the Change in Cl- current in assay [3] is 1; in assay [4] it was 1.6. For the same compound, the ED50 in the assay filed under Mus musculus is > 30 mg/kg; in the assay on Rattus norvegicus it was 7.4 mg/kg.

In the case of `Cc1cccc2c1N(C(=O)N1C[C@@H](C)N[C@@H](C)C1)Cc1c(C(=O)OC(C)(C)C)ncn1-2`, the affinity in assay [1] corresponds to a Ki of 250 nM. Further, the Shift in assay [2] was 0.54. In assay [3], this compound registered a Change in Cl- current of 0.22. The ED50 in the assay with Rattus norvegicus is > 50 mg/kg.

In assay [1], `Cc1ccc2c(c1)N(C(=O)N1CCNCC1)Cc1c(C(=O)OC(C)(C)C)ncn1-2` registered a Ki of 14.7 nM. The Shift in assay [2] was determined as 0.3. Besides, the Change in Cl- current in assay [3] turned out to be 0.4; in assay [4], 0.55. In addition, the ED50 in the assay listed under Mus musculus was > 30 mg/kg; in the assay with Rattus norvegicus it was 21 mg/kg.

`C[C@@H]1CN(C(=O)N2Cc3c(C(=O)OC(C)(C)C)ncn3-c3ccc(Cl)cc32)C[C@@H](C)N1` came in with an inhibition in assay [5] of 62%. The Ki in assay [1] stood at 5.13 nM. Further, the Shift in assay [2] was 0.56. Besides, the Change in Cl- current in assay [3] came out at 0.05; in assay [4] it was 0.5. Moreover, the ED50 in the assay listed under Mus musculus is > 30 mg/kg; in the assay on Rattus norvegicus, 1.3 mg/kg.

`C[C@@H]1NCCN(C(=O)N2Cc3c(C(=O)OC(C)(C)C)ncn3-c3ccc(Cl)cc32)[C@H]1C`: in assay [5], the inhibition amounted to 55%. This compound also came in with a Ki in assay [1] of 4.03 nM. In addition, in assay [2], the Shift was 0.07. For the same compound, the Change in Cl- current turned out to be 0.48 in assay [3] and 0.68 in assay [4]. For the same compound, the ED50 in the assay filed under Mus musculus was 35 mg/kg; with Rattus norvegicus, 17.7 mg/kg.

In assay [1], `C[C@@H]1CN(C(=O)N2Cc3c(C(=O)OC(C)(C)C)ncn3-c3ccccc32)C[C@H](C)N1C` returned a Ki of 6.67 nM. The Shift in assay [2] was -0.82. Besides, the Change in Cl- current in assay [3] was -0.1; in assay [4] it was 0.5. Further, the ED50 with Rattus norvegicus was > 50 mg/kg.

Turning to `Cc1cccc2c1N(C(=O)N1C[C@@H](C)N(C)[C@@H](C)C1)Cc1c(C(=O)OC(C)(C)C)ncn1-2`, the Ki in assay [1] amounted to 470 nM. Also, in assay [2], the Shift amounted to 0.48. This compound yielded a Change in Cl- current in assay [3] of 0.33. For the same compound, in the assay on Rattus norvegicus, the ED50 is > 50 mg/kg.

The values are drawn from ChEMBL document CHEMBL1132620, “Piperazine imidazo[1,5-a]quinoxaline ureas as high-affinity GABAA ligands of dual functionality” (J Med Chem, 1999).
